According to ChEMBL document CHEMBL1759990, “Synthesis and SAR of novel quinazolines as potent and brain-penetrant c-jun N-terminal kinase (JNK) inhibitors” (Bioorg Med Chem Lett, 2011):

Key:
[1] = Drug level in mouse plasma at 10 mg/kg, ip after 2 hrs; format: ADME, organism-based; design: dose 10 mg/kg, route intraperitoneal; settings: read-out: Drug uptake
How it was run: (§1)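 Mouse dosed at 10 mg/kg ip. Brain and plasma concentrations (µM) were measured at 2 h.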

[2] = Drug level in mouse brain at 10 mg/kg, ip after 2 hrs; format: ADME, organism-based; design: dose 10 mg/kg, route intraperitoneal; settings: read-out: Drug uptake; how it was run: as §1
[3] = Cmax in rat at 2 mg/kg, po; format: ADME, organism-based; design: dose 2 mg/kg, route oral; settings: in vivo
[4] = AUC in rat at 2 mg/kg, po; format: ADME, organism-based; design: dose 2 mg/kg, route oral; settings: plasma
[5] = Volume of distribution in rat at 1 mg/kg, iv; format: ADME, organism-based; design: dose 1 mg/kg, route intravenous; settings: in vivo
[6] = target: Mitogen-activated protein kinase 8 (Homo sapiens, UniProt P45983); assay: Inhibition of JNK1 by HRTF
Sequence of Mitogen-activated protein kinase 8 (P45983 whole entry): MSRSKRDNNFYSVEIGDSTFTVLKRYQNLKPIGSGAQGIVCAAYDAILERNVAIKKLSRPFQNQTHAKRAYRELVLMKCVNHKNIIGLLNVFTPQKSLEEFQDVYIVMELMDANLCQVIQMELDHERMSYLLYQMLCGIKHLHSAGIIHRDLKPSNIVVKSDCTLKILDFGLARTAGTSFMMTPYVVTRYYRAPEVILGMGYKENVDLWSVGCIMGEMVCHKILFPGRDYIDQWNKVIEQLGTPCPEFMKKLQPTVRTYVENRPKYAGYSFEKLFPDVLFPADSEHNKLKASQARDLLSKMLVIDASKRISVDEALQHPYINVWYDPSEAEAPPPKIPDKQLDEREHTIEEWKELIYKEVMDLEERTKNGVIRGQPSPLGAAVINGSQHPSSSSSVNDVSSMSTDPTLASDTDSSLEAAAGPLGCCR
How it was run: (§2)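 HTRF kinase assay with final concentrations of 0.1 nM JNK1 or 0.3 nM JNK3, 0.4 nM biotinylated-ATF2 substrate and 1 mM ATP. Phospho-Thr71-ATF-2 was detected with a Europium-cryptate anti-phospho-Thr71-ATF-2 antibody, with streptavidin-allophycocyanin-XL as acceptor. A 10-point dose-response was run in duplicate and fit to a four-parameter logistic. JNK3 values are means of four or more experiments; JNK1 values are means of two or more.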

Rattus norvegicus [7] = assay: Oral bioavailability in rat at 2 mg/kg; format: ADME, organism-based; settings: in vivo
Rattus norvegicus [8] = assay: Half life in rat at 1 mg/kg, iv; format: ADME, organism-based; design: dose 1 mg/kg, route intravenous; settings: in vivo
[9] = target: Mitogen-activated protein kinase 10 (Homo sapiens, UniProt P53779); assay: Inhibition of JNK3 by HRTF; how it was run: as §2
Sequence of Mitogen-activated protein kinase 10 (P53779 whole entry): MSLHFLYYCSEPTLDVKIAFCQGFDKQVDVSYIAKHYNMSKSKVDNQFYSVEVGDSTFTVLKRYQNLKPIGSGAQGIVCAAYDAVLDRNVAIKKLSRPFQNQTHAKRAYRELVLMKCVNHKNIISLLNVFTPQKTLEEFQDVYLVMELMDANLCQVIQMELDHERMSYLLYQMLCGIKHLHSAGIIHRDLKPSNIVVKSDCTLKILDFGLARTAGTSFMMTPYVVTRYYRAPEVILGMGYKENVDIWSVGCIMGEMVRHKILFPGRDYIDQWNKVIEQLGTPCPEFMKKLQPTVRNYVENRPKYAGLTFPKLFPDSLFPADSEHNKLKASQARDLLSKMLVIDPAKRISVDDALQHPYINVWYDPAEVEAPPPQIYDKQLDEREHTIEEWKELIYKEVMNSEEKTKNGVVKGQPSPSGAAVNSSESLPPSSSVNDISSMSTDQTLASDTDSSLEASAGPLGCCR

With Cn1cc(-c2ccc3cnc(Nc4ccc(-n5cnc(N6CCOCC6)n5)cc4)nc3c2)cn1 the concentration at 2 h [1] was 17.8 µM, the concentration at 2 h [2] was 7.17 µM and the Cmax [3] was 0.7 µM. The AUC [4] was 6.3 µM·h, the Vd [5] was 0.8 L/kg and the IC50 [6] was 50 nM. It also gave an F (Rattus norvegicus [7]) of 28%, a t1/2 (Rattus norvegicus [8]) of 3 h and an IC50 [9] of 90 nM.

In the case of c1cc(-n2cnc(N3CCOCC3)n2)ccc1Nc1ncc2ccc(-c3cn[nH]c3)cc2n1, the concentration at 2 h [1] is reported as 42.9 µM, the concentration at 2 h [2] is reported as 1.31 µM and the IC50 [6] is reported as 40 nM. It also gave an IC50 [9] of 50 nM.

c1cc(-n2cnc(N3CCOCC3)n2)ccc1Nc1ncc2ccc(-c3cnoc3)cc2n1 gave an IC50 [9] of 700 nM.

For c1cc(-n2cnc(N3CCOCC3)n2)ccc1Nc1ncc2ccc(N3CCOCC3)cc2n1, the IC50 [9] was 4400 nM.

c1cncc(-c2ccc3cnc(Nc4ccc(-n5cnc(N6CCOCC6)n5)cc4)nc3c2)c1 gave a concentration at 2 h [1] of 26.7 µM, a concentration at 2 h [2] of 8.1 µM and an IC50 [9] of 210 nM.

In the case of Cc1ccc(-c2ccc3cnc(Nc4ccc(-n5cnc(N6CCOCC6)n5)cc4)nc3c2)cn1, the IC50 [9] is reported as 730 nM.

With c1ccc(-c2ccc3cnc(Nc4ccc(-n5cnc(N6CCOCC6)n5)cc4)nc3c2)cc1 the IC50 [9] was > 20000 nM.

Cc1ccc(-c2ncn(-c3ccc(Nc4ncc5ccc(-c6cn[nH]c6)cc5n4)cc3)n2)cn1 showed an IC50 [9] of 50 nM.

In the case of Cn1cc(-c2ccc3cnc(Nc4ccc(-n5cnc(-c6ccccn6)n5)cc4)nc3c2)cn1, the concentration at 2 h [1] is reported as 13.1 µM, the concentration at 2 h [2] is reported as 1.37 µM and the IC50 [6] is reported as 100 nM. The IC50 [9] was 60 nM.

Molecule Cc1ccc(-c2cccc3cnc(Nc4ccc(-n5cnc(N6CCOCC6)n5)cc4)nc23)cn1 has a concentration at 2 h [1] of 2.7 µM, a concentration at 2 h [2] of 0.15 µM and an IC50 [9] of 30 nM.

Work on Cn1cc(-c2cccc3cnc(Nc4ccc(-n5cnc(N6CCOCC6)n5)cc4)nc23)cn1 yielded a concentration at 2 h [1] of 2.2 µM, a concentration at 2 h [2] of 0.23 µM and an IC50 [6] of 10 nM. It also gave an IC50 [9] of 20 nM.

For COc1ccc(-c2cccc3cnc(Nc4ccc(-n5cnc(N6CCOCC6)n5)cc4)nc23)cc1F, the concentration at 2 h [1] was 6.1 µM, the concentration at 2 h [2] was 1.5 µM and the IC50 [6] was 90 nM. It also gave an IC50 [9] of 70 nM.

Molecule c1cc(-c2nccs2)c2nc(Nc3ccc(-n4cnc(N5CCOCC5)n4)cc3)ncc2c1 has an IC50 [6] of 30 nM and an IC50 [9] of 7 nM.

For c1ccc(-c2cccc3cnc(Nc4ccc(-n5cnc(N6CCOCC6)n5)cc4)nc23)cc1, the concentration at 2 h [1] was 5.2 µM, the concentration at 2 h [2] was 12.7 µM and the IC50 [6] was 50 nM. For the same molecule, the IC50 [9] was 60 nM.

COc1ccc(-c2cccc3cnc(Nc4ccc(-n5cnc(C)n5)cc4)nc23)cc1F gave a concentration at 2 h [1] of 10.3 µM, a concentration at 2 h [2] of 7.6 µM and an IC50 [9] of 80 nM.

With Cc1ncn(-c2ccc(Nc3ncc4cccc(-c5nccs5)c4n3)cc2)n1 the concentration at 2 h [1] was 5 µM, the concentration at 2 h [2] was 4.5 µM and the IC50 [6] was 10 nM. The IC50 [9] was 20 nM.

For COc1ccc(-c2cccc3cnc(Nc4ccc(-n5cnc(-c6ccccn6)n5)cc4)nc23)cc1F, the IC50 [9] was 90 nM.

In the case of Cc1ccc(-c2cccc3cnc(Nc4ccc(-n5cnc(C)n5)cc4)nc23)cn1, the concentration at 2 h [1] is reported as 2.31 µM, the concentration at 2 h [2] is reported as 0.23 µM and the IC50 [9] is reported as 30 nM.

Cc1ccc(-c2cccc3cnc(Nc4ccc5c(c4)OCO5)nc23)cn1 gave a concentration at 2 h [1] of 0.78 µM, a concentration at 2 h [2] of 1.06 µM and an IC50 [9] of 60 nM.

Cc1ccc(-c2cccc3cnc(Nc4ccc(F)cc4)nc23)cn1 showed an IC50 [9] of 170 nM.

Cc1ccc(-c2cccc3cnc(Nc4ccc(C(=O)N5CCOCC5)cc4)nc23)cn1 showed an IC50 [9] of 90 nM.

With Cc1ccc(-c2cccc3cnc(NC4CCC(O)CC4)nc23)cn1 (stereo not given) the IC50 [9] was 50 nM.

Molecule Cc1ccc(-c2cccc3cnc(N[C@H]4CC[C@@H](C(=O)N5CCCC5)CC4)nc23)cn1 has an IC50 [9] of 30 nM.

Molecule Cn1cc(-c2ccc3cnc(Nc4ccc(-n5cnc(N6CCOCC6)n5)cc4)nc3c2Cl)cn1 has a concentration at 2 h [1] of 10.4 µM, a concentration at 2 h [2] of 8.3 µM and a Cmax [3] of 0.3 µM. The AUC [4] was 2.3 µM·h, the Vd [5] was 1.4 L/kg and the F (Rattus norvegicus [7]) was 19%. For the same molecule, the t1/2 (Rattus norvegicus [8]) was 3 h and the IC50 [9] was 40 nM.

Molecule CC(C)n1cc(-c2ccc3cnc(Nc4ccc(-n5cnc(N6CCOCC6)n5)cc4)nc3c2Cl)cn1 has a concentration at 2 h [1] of 4.3 µM, a concentration at 2 h [2] of 7.2 µM and an IC50 [9] of 63 nM.

Cc1c(-c2cnn(C)c2)ccc2cnc(Nc3ccc(-n4cnc(N5CCOCC5)n4)cc3)nc12 showed a concentration at 2 h [1] of 7.4 µM, a concentration at 2 h [2] of 7.6 µM and an IC50 [9] of 10 nM.

In the case of Cn1cc(-c2ccc3cnc(Nc4ccc(-n5cnc(N6CCOCC6)n5)cc4)nc3c2C(F)(F)F)cn1, the concentration at 2 h [1] is reported as 8.3 µM, the concentration at 2 h [2] is reported as 5.6 µM and the IC50 [9] is reported as 190 nM.

For Cn1cc(-c2ccc3cnc(Nc4ccc(-n5cnc(N6CCOCC6)n5)cc4)nc3c2C2CC2)cn1, the concentration at 2 h [1] was 10.6 µM, the concentration at 2 h [2] was 5 µM and the IC50 [9] was 20 nM.

In the case of Cn1cc(-c2ccc3cnc(Nc4ccc(-n5cnc(N6CCOCC6)n5)cc4)nc3c2-c2cnn(C)c2)cn1, the concentration at 2 h [1] is reported as 6.3 µM, the concentration at 2 h [2] is reported as 0.22 µM and the IC50 [9] is reported as 9 nM.

Work on Cn1cc(-c2ccc3cnc(Nc4ccc(-n5cnc(N6CCOCC6)n5)cc4)nc3c2-c2ccccc2)cn1 yielded a concentration at 2 h [1] of 6.4 µM, a concentration at 2 h [2] of 1.1 µM and an IC50 [9] of 10 nM.

In the case of COc1c(-c2cnn(C)c2)ccc2cnc(Nc3ccc(-n4cnc(N5CCOCC5)n4)cc3)nc12, the concentration at 2 h [1] is reported as 9.4 µM, the concentration at 2 h [2] is reported as 4.9 µM and the F (Rattus norvegicus [7]) is reported as 8%. It also gave an IC50 [9] of 4 nM.
